According to ChEMBL document CHEMBL1177746, “Labdanes and sucrose esters from Physalis sordida” (J Nat Prod, 2010):

Assays:
Mus musculus [1] = assay: Antiinflammatory activity in NIH mouse assessed as inhibition of TPA-induced mouse ear edema measured per ear administered to right ear relative to untreated control; assay type: functional, organism-based
Outline: (§1)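 Male NIH mice, groups of 5-8, anaesthetized with Sedaphorte. Right ear got TPA 2.5 μg in 10 μL EtOH, split across both faces; left ear got EtOH only. 10 min later, test compound at 0.1 to 1.0 μmol in 20 μL Me₂CO-CH₂Cl₂ (1:1) was applied to the right ear; controls got vehicle only. Sacrificed at 4 h; a 7 mm plug was taken from each ear.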

Mus musculus [2] = assay: Antiinflammatory activity in NIH mouse assessed as inhibition of TPA-induced mouse ear edema at 1 umol/ear administered to right ear relative to untreated control; assay type: functional; outline: as §1

Compound | IC50 (Mus musculus [1]) | inhibition (INH) (Mus musculus [2])
CC(=O)O[C@H](C[C@H]1C(C)=CC[C@H]2C(C)(C)CCC[C@]12C)/C(C)=C/CO | – | 25.4%
C=C1[C@H](OC(C)=O)C[C@H]2C(C)(C)CCC[C@]2(C)[C@H]1C[C@@H](OC(C)=O)/C(C)=C/COC(C)=O | – | 29.4%
C=C1[C@H](O)C[C@H]2C(C)(C)CCC[C@]2(C)[C@H]1C[C@@H](O)/C(C)=C/CO [PHYSORDIN] | 0.63 µmol/ear | 64.3%
CC1=CC[C@H]2C(C)(C)CCC[C@]2(C)[C@H]1C[C@@H](O)/C(C)=C/CO [PHYSACOZTOMATIN] | 0.49 µmol/ear | 65.8%

The next lines start with results.

IC50 (Mus musculus [1]) | Compound | inhibition (INH) (Mus musculus [2])
0.34 µmol/ear | CCCCCCCCCCCC(=O)O[C@H]1[C@@H](O[C@]2(COC(C)=O)O[C@H](CO)[C@@H](O)[C@@H]2O)O[C@H](CO)[C@@H](O)[C@@H]1OC(=O)C(C)C | –
0.26 µmol/ear | CCCCCCCCCCCC(=O)O[C@H]1[C@@H](O[C@]2(COC(C)=O)O[C@H](CO)[C@@H](O)[C@@H]2OC(=O)C(C)C)O[C@H](CO)[C@@H](O)[C@@H]1OC(=O)C(C)C | –
0.24 µmol/ear | CCCCCCCCCCCC(=O)O[C@H]1[C@@H](O[C@]2(CO)O[C@H](CO)[C@@H](O)[C@@H]2O)O[C@H](CO)[C@@H](O)[C@@H]1OC(=O)C(C)C | –
0.35 µmol/ear | CCCCCCCCCCCC(=O)O[C@H]1[C@@H](O[C@]2(CO)O[C@H](CO)[C@@H](O)[C@@H]2OC(=O)C(C)C)O[C@H](CO)[C@@H](O)[C@@H]1OC(=O)C(C)C | –
